According to ChEMBL document CHEMBL1125742, “(2S)-1-(arylacetyl)-2-(aminomethyl)piperidine derivatives: novel, highly selective kappa opioid analgesics” (J Med Chem, 1991):

Key:
Mus musculus [1] = assay: Compound was evaluated for its antinociceptive activity in the mouse tail flick (MTF) test following peroral administration; format: functional; conditions: po
How it was run: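 Mouse tail flick test, D'Amour and Smith procedure as modified by Ling et al., with oral (po) dosing. ED50 in mg/kg with 95% confidence limits, derived by Finney probit analysis.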

[2] = target: T1, Kappa-type opioid receptor (Cavia porcellus, UniProt P41144); assay: Displacement of [3H]U-69593 from kappa opioid receptors in guine pig brain (minus cerebellum).; format: tissue-based
T1 sequence (P41144 whole entry): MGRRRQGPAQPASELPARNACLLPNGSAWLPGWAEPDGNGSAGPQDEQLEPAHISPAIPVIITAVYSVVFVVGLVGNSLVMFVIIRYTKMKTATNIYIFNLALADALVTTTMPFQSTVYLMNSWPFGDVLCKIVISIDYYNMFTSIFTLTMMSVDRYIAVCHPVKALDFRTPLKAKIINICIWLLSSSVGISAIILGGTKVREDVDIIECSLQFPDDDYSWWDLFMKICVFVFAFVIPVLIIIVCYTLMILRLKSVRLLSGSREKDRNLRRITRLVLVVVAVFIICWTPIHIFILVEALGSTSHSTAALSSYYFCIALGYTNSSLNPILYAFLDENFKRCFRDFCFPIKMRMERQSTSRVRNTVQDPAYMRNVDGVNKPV

Mus musculus [3] = assay: Antinociceptive activity in mouse tail flick test following s.c. administration.; format: functional
How it was run: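 Mouse tail flick test, D'Amour and Smith procedure as modified by Ling et al., with compound given subcutaneously. ED50 in mg/kg with 95% confidence limits, derived by Finney probit analysis.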

Mu-type opioid receptor [4] = target: T2, Mu-type opioid receptor (Cavia porcellus, UniProt P97266); assay: Displacement of [3H]DAGO from mu opioid receptors in guinea pig brain (minus cerebellum).; format: tissue-based
T2 sequence (P97266 whole entry): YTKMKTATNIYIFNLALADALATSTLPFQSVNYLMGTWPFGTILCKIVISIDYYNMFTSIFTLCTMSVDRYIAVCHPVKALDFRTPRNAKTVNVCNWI
How it was run: (§1)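 μ sites in fresh guinea pig brain homogenate (minus cerebellum) were labelled with [3H]DAGO for 40 min at 25 °C. Samples were filtered on GF/C, washed with ice-cold Tris buffer, and bound radioactivity counted. Nonspecific binding was set with 10^-6 M naloxone. Ki by Cheng–Prusoff, as the mean of triplicate curves (n = 3 experiments).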

Mus musculus [5] = assay: Compound was evaluated for its antinociceptive activity in the mouse tail flick (MTF) test following subcutaneous administration of 10 mg/kg; format: functional
How it was run: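 Mouse tail flick test, D'Amour and Smith procedure as modified by Ling et al. A single 10 mg/kg subcutaneous dose was given and the result recorded as % protection.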

[6] = target: T1, Kappa-type opioid receptor; assay: Compound was evaluated for its binding affinity against Opioid receptor kappa 1 subtype in guinea pig brain (minus cerebellum) using [3H]U-69593 as radioligand.; format: tissue-based
How it was run: (§2)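 Fresh guinea pig brain homogenate (cerebellum removed) incubated with κ-selective [3H]U-69593 and competitor for 50 min at 25 °C. Samples were filtered on GF/C, washed and counted by liquid scintillation. Nonspecific binding was set with 10^-6 M naloxone. Ki from Cheng–Prusoff, as the mean of triplicate concentration–response curves (n = 3 experiments).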

Mu-type opioid receptor [7] = target: T2, Mu-type opioid receptor; assay: Compound was evaluated for its binding affinity against Opioid receptor mu 1 subtype in guinea pig brain (minus cerebellum) using [3H]-DAGO as radioligand.; format: tissue-based; how it was run: as §1
[8] = target: T1, Kappa-type opioid receptor; assay: Compound was evaluated for its binding affinity against Opioid receptor kappa 1 subtype in guinea pig brain (minus cerebellum). using [3H]U-69593 as radioligand.; format: tissue-based; how it was run: as §2
Mu-type opioid receptor [9] = target: T2, Mu-type opioid receptor; assay: Compound was evaluated for its binding affinity against opioid receptor mu subtype in guinea pig brain (minus cerebellum) using [3H]DAGO as radioligand.; format: tissue-based; how it was run: as §1
[10] = Mus musculus, Tail, sc, read-out: ED50

Structure (SMILES) | Ki [2] | ED50 (Mus musculus [3]; [10]) | Ki (Mu-type opioid receptor [4]) | also measured
O=C(Cc1ccc(C(F)(F)F)cc1)N1CCCCC1CN1CCCC1 (stereo in doubt; 21) | 0.57 nM | 0.11 mg/kg | 2340 nM | ED50 (Mus musculus [1]): 1.17 mg/kg
CN1CCCC1C1CCCCN1C(=O)Cc1ccc(Cl)c(Cl)c1 (stereo in doubt; 41) | 0.33 nM | 0.4 mg/kg | 464 nM | –
CN1CCCC1C1CCCCN1C(=O)Cc1ccc(Cl)c(Cl)c1 (stereo in doubt; 42) | 11.7 nM | – | 864 nM | Protection (Mus musculus [5]): 40%
CN1CC[C@]23c4c5ccc(O)c4O[C@H]2[C@@H](O)C=C[C@H]3[C@H]1C5 [MORPHINE] | – | 2.8 mg/kg | – | –
CN(C)C[C@@H]1CCCCN1C(=O)Cc1ccc(Cl)c(Cl)c1 | 0.7 nM | 0.87 mg/kg | 2160 nM | –
O=C(Cc1ccccc1C(F)(F)F)N1CCCCC1CN1CCCC1 (configuration not stated) | 8.54 nM | – | > 10000 nM | Protection (Mus musculus [5]): 60%
Cc1ccc(CC(=O)N2CCCCC2CN2CCCC2)cc1 (configuration not stated) | 3.84 nM | 3.88 mg/kg | > 10000 nM | –
CN(C)CC1CCCCN1C(=O)Cc1ccc(Cl)c(Cl)c1 (configuration not stated) | – | 0.92 mg/kg | – | Ki [6]: 1.36 nM; Ki (Mu-type opioid receptor [7]): 3050 nM
O=C(Cc1ccc(Cl)c(Cl)c1)N1CCCC[C@H]1CN1CCCC1 | 0.24 nM | 0.05 mg/kg | 1560 nM | ED50 (Mus musculus [1]): 0.89 mg/kg
CCN(CC)CC1CCCCN1C(=O)Cc1ccc(Cl)c(Cl)c1 (configuration not stated) | 1.28 nM | 0.77 mg/kg | 5000 nM | –
O=C(Cc1ccc(Cl)c(Cl)c1)N1CCCC[C@@H]1CN1CCCC1 | 15.4 nM | 17.5 mg/kg | 7110 nM | –
O=C(Cc1ccc(Cl)c(Cl)c1)N1CCCCC1CN1CCCCC1 (configuration not stated) | – | 0.19 mg/kg | – | Ki [6]: 0.48 nM; Ki (Mu-type opioid receptor [7]): 4810 nM
Cc1ccc(CC(=O)N2CCCCC2CN2CCCC2)cc1C (configuration not stated) | 1.83 nM | 2.89 mg/kg | 5310 nM | –
O=C(Cc1cccc([N+](=O)[O-])c1)N1CCCCC1CN1CCCC1 (configuration not stated) | – | 0.86 mg/kg | – | –
O=C(Cc1ccc(Cl)c(Cl)c1)N1CCCCC1CN1CCCC1 (configuration not stated) | – | 0.09 mg/kg | – | Ki (Mu-type opioid receptor [7]): 1860 nM; Ki [8]: 0.53 nM
O=C(Cc1ccc([N+](=O)[O-])cc1)N1CCCCC1CN1CCCC1 (configuration not stated) | – | 0.49 mg/kg | – | –
O=C(Cc1ccc(Br)cc1)N1CCCCC1CN1CCCC1 (configuration not stated) | 0.84 nM | 0.46 mg/kg | 2980 nM | –
O=C(Cc1ccc(O)cc1)N1CCCCC1CN1CCCC1 (configuration not stated) | 194 nM | – | > 10000 nM | Protection (Mus musculus [5]): 0%
O=C(Cc1cccc(C(F)(F)F)c1)N1CCCCC1CN1CCCC1 (configuration not stated) | 1.07 nM | 0.38 mg/kg | > 10000 nM | –
CC(C)(C)c1ccc(CC(=O)N2CCCCC2CN2CCCC2)cc1 (configuration not stated) | – | 1 mg/kg | – | –
O=C(Cc1ccc(Cl)cc1)N1CCCCC1CN1CCCC1 (configuration not stated) | 1.68 nM | 0.84 mg/kg | 5910 nM | –
O=C(Cc1ccc(C2CCCCC2)cc1)N1CCCCC1CN1CCCC1 (configuration not stated) | 827 nM | – | 974 nM | Protection (Mus musculus [5]): 0%
O=C(Cc1ccc(F)cc1)N1CCCCC1CN1CCCC1 (configuration not stated) | 15.4 nM | 9.22 mg/kg | > 10000 nM | –
O=C(Cc1ccc(C(F)(F)F)cc1)N1CCCCC1CN1CCCC1 (stereo in doubt; 20) | 0.78 nM | – | 3520 nM | ED50 (Mus musculus [3]): 0.2 mg/kg
CC(C1CCCCN1C(=O)Cc1ccc(Cl)c(Cl)c1)N(C)C (stereo in doubt; 37) | 0.6 nM | 0.38 mg/kg | 762 nM | –
CC(C1CCCCN1C(=O)Cc1ccc(Cl)c(Cl)c1)N(C)C (stereo in doubt; 38) | 1000 nM | – | – | Protection (Mus musculus [5]): 0%; Ki (Mu-type opioid receptor [9]): > 10000 nM
